Reference: ChEMBL document CHEMBL3297651, “Plumbagin downregulates Wnt signaling independent of p53 in human colorectal cancer cells” (J Nat Prod, 2014)
pIC50: −log10 of the molar value. Active and inactive are the calls of the source. The rule behind the calls is not given here.

Assays:
SW-620 [1] = assay: Inhibition of proto-oncogene protein Wnt in human SW620 cells assessed as downregulation of beta-catenin protein expression at 6 uM after 24 hrs by Western blot analysis; assay type: cell-based
How it was run: (§1)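 10^6 cells/well in six-well plates treated 24 h with compound (6 μM SW620; 10 μM HCT116 lines) or DMSO control. Lysed 1 h on ice in Tris/NaCl/Triton/deoxycholate buffer with phosphatase and protease inhibitors; 50−75 μg protein on 8−10% SDS-PAGE, PVDF, primary antibodies 1:1000 overnight 4 °C, HRP secondaries 1:10 000, chemiluminescence; β-actin loading control; three independent experiments.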

SW480 [2] = assay: Inhibition of proto-oncogene protein Wnt/beta-catenin in human SW480 cells assessed as downregulation of TCF/LEF promoter transcriptional activity after 24 hrs by TOPFlash luciferase reporter gene assay; assay type: cell-based
SW-620 [3] = assay: Cytotoxicity against human SW620 cells assessed as cell viability after 24 hrs by MTT assay; assay type: functional, cell-based
How it was run: (§2)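 Cells seeded at 5000/well in 96-well plates, adhered overnight, then exposed to compound for 24 or 48 h (0−20 μM for SW480/SW620; 0−30 μM for HCT116 p53+/+ and p53−/−). MTT (5 mg/mL) added for 3.5 h, formazan dissolved in DMSO, OD read at 570 nm with 655 nm reference. Means ± SE from three independent experiments; IC50 derived from viability curves.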

HCT-116 [4] = assay: Inhibition of proto-oncogene protein Wnt in p53-deficient human HCT116 cells assessed as downregulation of beta-catenin protein expression at 10 uM after 24 hrs by Western blot analysis relative to control; assay type: cell-based; how it was run: as §1
HCT-116 [5] = assay: Inhibition of proto-oncogene protein Wnt/beta-catenin in human HCT116 cells expressing p53 assessed as downregulation of TCF/LEF promoter transcriptional activity at 5 to 10 uM after 24 hrs by TOPFlash/FOPFlash luciferase reporter gene assay; assay type: cell-based
How it was run: (§3)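 3 × 10^4 cells/well transfected with TOPFlash or FOPFlash plus Renilla plasmids (200 ng) by lipofectin in serum- and antibiotic-free DMEM. After 6 h, compound added in complete DMEM for 24 h (SW620 1−3 μM; HCT116 lines 5 and 10 μM), DMSO control. Dual luciferase read by photon counting, firefly normalized to Renilla; means ± SE, three independent experiments, Student t-test.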

SW480 [6] = assay: Inhibition of proto-oncogene protein Wnt/beta-catenin in human SW480 cells assessed as downregulation of mutant TCF/LEF promoter transcriptional activity at 1 to 3 uM after 24 hrs by FOPFlash luciferase reporter gene assay; assay type: cell-based
SW480 [7] = assay: Inhibition of proto-oncogene protein Wnt in human SW480 cells assessed as downregulation of TCF7L2 protein expression at 6 to 10 uM after 24 hrs by Western blot analysis; assay type: cell-based
HCT-116 [8] = assay: Inhibition of proto-oncogene protein Wnt/beta-catenin in p53-deficient human HCT116 cells assessed as downregulation of TCF/LEF promoter transcriptional activity at 5 to 10 uM after 24 hrs by TOPFlash/FOPFlash luciferase reporter gene assay; assay type: cell-based; how it was run: as §3
SW480 [9] = assay: Cytotoxicity against human SW480 cells assessed as cell viability after 24 hrs by MTT assay; assay type: functional, cell-based; how it was run: as §2
SW-620 [10] = assay: Inhibition of proto-oncogene protein Wnt/beta-catenin in human SW620 cells assessed as downregulation of cyclin D1 protein expression at 6 uM after 24 hrs by Western blot analysis relative to control; assay type: cell-based; how it was run: as §1
HCT-116 [11] = assay: Inhibition of proto-oncogene protein Wnt in human HCT116 cells expressing p53 assessed as downregulation of beta-catenin protein expression at 10 uM after 24 hrs by Western blot analysis relative to control; assay type: cell-based; how it was run: as §1
SW480 [12] = assay: Cytotoxicity against human SW480 cells assessed as cell viability after 48 hrs by MTT assay; assay type: functional, cell-based; how it was run: as §2
SW-620 [13] = assay: Inhibition of proto-oncogene protein Wnt in human SW620 cells assessed as downregulation of Bcl9l protein expression at 6 uM after 24 hrs by Western blot analysis; assay type: cell-based; how it was run: as §1
SW480 [14] = assay: Inhibition of proto-oncogene protein Wnt in human SW480 cells assessed as downregulation of p300 protein expression at 6 to 10 uM after 24 hrs by Western blot analysis; assay type: cell-based
SW-620 [15] = assay: Inhibition of proto-oncogene protein Wnt/beta-catenin in human SW620 cells assessed as downregulation of vimentin protein expression at 6 uM after 24 hrs by Western blot analysis relative to control; assay type: cell-based; how it was run: as §1
SW480 [16] = assay: Inhibition of proto-oncogene protein Wnt in human SW480 cells assessed as downregulation of Bcl9l protein expression at 6 to 10 uM after 24 hrs by Western blot analysis; assay type: cell-based
HCT-116 [17] = assay: Upregulation of HBP1 protein expression in human HCT116 cells expressing p53 at 10 uM after 24 hrs by Western blot analysis; assay type: functional, cell-based; how it was run: as §1
SW-620 [18] = assay: Inhibition of proto-oncogene protein Wnt/beta-catenin in human SW620 cells assessed as downregulation of TCF/LEF promoter transcriptional activity after 24 hrs by TOPFlash luciferase reporter gene assay; assay type: cell-based; how it was run: as §3
SW480 [19] = assay: Inhibition of proto-oncogene protein Wnt in human SW480 cells assessed as downregulation of beta-catenin protein expression at 6 to 10 uM after 24 hrs by Western blot analysis; assay type: cell-based
SW-620 [20] = assay: Inhibition of proto-oncogene protein Wnt in human SW620 cells assessed as downregulation of p300 protein expression at 6 uM after 24 hrs by Western blot analysis; assay type: cell-based; how it was run: as §1
HCT-116 [21] = assay: Cytotoxicity against human HCT116 cells expressing p53 assessed as cell viability after 24 hrs by MTT assay; assay type: functional, cell-based; details: HCT-116, 24 h; how it was run: as §2
SW-620 [22] = assay: Inhibition of proto-oncogene protein Wnt/beta-catenin in human SW620 cells assessed as downregulation of c-Myc protein expression at 6 uM after 24 hrs by Western blot analysis relative to control; assay type: cell-based; how it was run: as §1
HCT-116 [23] = assay: Upregulation of HBP1 protein expression in p53-deficient human HCT116 cells at 10 uM after 24 hrs by Western blot analysis; assay type: functional, cell-based; how it was run: as §1
SW-620 [24] = assay: Inhibition of proto-oncogene protein Wnt/beta-catenin in human SW620 cells assessed as downregulation of mutant TCF/LEF promoter transcriptional activity at 1 to 3 uM after 24 hrs by FOPFlash luciferase reporter gene assay; assay type: cell-based; how it was run: as §3
HCT-116 [25] = assay: Cytotoxicity against p53-deficient human HCT116 cells assessed as cell viability after 24 hrs by MTT assay; assay type: functional, cell-based; details: HCT-116, 24 h; how it was run: as §2
SW-620 [26] = assay: Inhibition of proto-oncogene protein Wnt in human SW620 cells assessed as downregulation of TCF7L2 protein expression at 6 uM after 24 hrs by Western blot analysis; assay type: cell-based; how it was run: as §1
SW-620 [27] = assay: Cytotoxicity against human SW620 cells assessed as cell viability after 48 hrs by MTT assay; assay type: functional, cell-based; how it was run: as §2
SW-620 [28] = assay: Upregulation of HBP1 protein expression in human SW620 cells at 6 uM after 24 hrs by Western blot analysis relative to control; assay type: functional; how it was run: as §1

**Q.** What does the source list for `CC1=CC(=O)c2c(O)cccc2C1=O` [PLUMBAGIN]?
**A.** inhibition (SW-620 [1]): Active; inhibition (SW480 [2]): Dose-dependent effect; Activity (SW-620 [3]): Dose-dependent effect; pIC50 (SW-620 [3]; SW-620, 24 h): 5.11; inhibition (HCT-116 [4]): 20%; inhibition (HCT-116 [5]): Active; inhibition (SW480 [6]): inactive; inhibition (SW480 [7]): Active; inhibition (HCT-116 [8]): Active; Activity (SW480 [9]): Dose-dependent effect; pIC50 (SW480 [9]; SW480, 24 h): 4.92; inhibition (SW-620 [10]): 50%; inhibition (HCT-116 [11]): 33%; Activity (SW480 [12]): Dose-dependent effect; pIC50 (SW480 [12]; SW480, 48 h): 5.14; inhibition (SW-620 [13]): Active; inhibition (SW480 [14]): Active; inhibition (SW-620 [15]): 50%; inhibition (SW480 [16]): Active; Activity (HCT-116 [17]): Active; inhibition (SW-620 [18]): Dose-dependent effect; inhibition (SW480 [19]): Active; inhibition (SW-620 [20]): Active; pIC50 (HCT-116 [21]): 4.70; inhibition (SW-620 [22]): 50%; Activity (HCT-116 [23]): Active; inhibition (SW-620 [24]): inactive; pIC50 (HCT-116 [25]): 4.70; inhibition (SW-620 [26]): Active; Activity (SW-620 [27]): Dose-dependent effect; pIC50 (SW-620 [27]; SW-620, 48 h): 5.13; fold change (FC) (SW-620 [28]): 1.68
